From ChEMBL document CHEMBL1130259, “Nonsymmetrically substituted cyclic urea HIV protease inhibitors” (J Med Chem, 1997) come the findings set out here.

A short description of data set [1]: Maximum concentration in dog plasma. The format is ADME, organism-based, Canis lupus familiaris. The method in brief: (§1)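 Female Beagle dogs received either 10.0 mg/kg orally (three dogs; 10.0 mg/mL, 1.0 mL/kg) or 5.0 mg/kg intravenously (same formulation, 0.5 mL/kg). Vehicle was PEG400/water/EtOH (60/30/10). Plasma concentrations were assayed by a method validated over 0.10–50.0 μg/mL.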

Data set [2] is described as follows: Clearance of compound in dog plasma. The format is ADME, organism-based, Canis lupus familiaris. The method in brief:
(§2)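 Female Beagle dogs given a 5.0 mg/kg intravenous dose. Formulation was 10.0 mg/mL in PEG400/water/EtOH (60/30/10), dosed at 0.5 mL/kg. Compound levels were measured in plasma by a method validated over 0.10–50.0 μg/mL.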

Data set [3] can be described thus: Half life determined by administering intravenously in dog plasma. The format is ADME, organism-based, Canis lupus familiaris. Particulars: iv. In short, it runs like this:
as §2

Data set [4] is described as follows: Apparent volume of distribution of compound in dog plasma. The format is ADME, organism-based, Canis lupus familiaris. The conditions noted are these: read-out: Vss. The method in brief: as §2
Data set [5] deals with Human immunodeficiency virus type 1 protease (Human immunodeficiency virus 1) (UniProt Q72874).
Data set [6] can be described thus: Partition coefficient (logP) (HPLC). The format is physicochemical. Particulars: octanol/water.
Data set [7] deals with Human immunodeficiency virus type 1 protease (Human immunodeficiency virus 1, UniProt Q72874). Nature of the data set: Affinity against HIV protease.
Data set [8] can be described thus: Half life (5 mg/kg, intravenously) determined by administering intravenously in dogs. The format is ADME, organism-based, Canis lupus familiaris. The conditions noted are these: dog, in vivo, iv. The method in brief:
as §2

Data set [9] in a line: Half life (10 mg/kg, perorally) […] in dogs. Format: ADME, organism-based, Canis lupus familiaris. The conditions noted are these: dog, in vivo. The method in brief: (§3)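 Three female Beagle dogs were dosed orally at 10.0 mg/kg. The compound was given at 10.0 mg/mL in PEG400/water/EtOH (60/30/10) at 1.0 mL/kg. Plasma drug was quantified by a method validated in dog plasma over 0.10–50.0 μg/mL.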

A short description of data set [10]: Maximum concentration (10 mg/kg, perorally) in plasma of dogs. Particulars: dog, po. Format: ADME, organism-based, Canis lupus familiaris. Also on record: dose 10 mg/kg, route oral. In short, it runs like this: as §3
The nature of data set [11]: Oral bioavailability in dog (dose 10 mg/kg). The format is ADME, organism-based, Canis lupus familiaris. Particulars: in vivo. The method in brief: as §1
The nature of data set [12]: Apparent volume of distribution of compound (5 mg/kg, intravenously) in dogs. Particulars: dog, in vivo, iv, read-out: Vss. Format: ADME, organism-based, Canis lupus familiaris. In short, it runs like this:
as §2

Data set [13] can be described thus: Clearance of compound (5 mg/kg, intravenously), in dog plasma. The format is ADME, organism-based, Canis lupus familiaris. The conditions noted are these: iv. The method in brief: as §2
The species named for a further data set is Canis lupus familiaris. Nature of the data set: Clearance of compound in dog plasma.
Data set [14] can be described thus: Half life determined by administering intravenously in dog. The conditions noted are these: in vivo, iv. The format is ADME, organism-based, Canis lupus familiaris. The method in brief: as §2
The nature of data set [15]: Clearance (5 mg/kg, intravenously) in dog plasma. The conditions noted are these: iv.
Data set [16] is described as follows: Half life (5 mg/kg, intravenously) determined by administering intravenously in dogs. Particulars: dog, in vivo, iv.
A short description of data set [17]: Half life (10 mg/kg, orally) […] in dog plasma. Format: ADME, organism-based, Canis lupus familiaris. In short, it runs like this:
as §3

A short description of data set [18]: Apparent volume of distribution of compound (5 mg/kg, intravenously) in dogs. The conditions noted are these: dog, in vivo, iv, read-out: Vss.
Data set [19] can be described thus: Maximum concentration (10 mg/kg, orally) in plasma of dogs. The arrangement: dose 10 mg/kg, route oral. The conditions noted are these: dog, po. Format: ADME, organism-based, Canis lupus familiaris. The method in brief:
as §3

A short description of data set [20]: Maximum concentration (5 mg/kg, intravenously) in plasma of dogs. Format: ADME, organism-based, Canis lupus familiaris. Also on record: dose 5 mg/kg, route intravenous. Particulars: dog, iv. In short, it runs like this: as §2

In the case of `O=C(Nc1ccccn1)c1cccc(CN2C(=O)N(Cc3cccc(C(=O)Nc4ccccn4)c3)[C@H](Cc3ccccc3)[C@H](O)[C@@H](O)[C@H]2Cc2ccccc2)c1`, in [1], the Cmax is less than 200 ng/mL. In addition, the clearance in [2] was 70 mL/min/kg. This molecule also showed a half-life in data set [3] of 1.1 h. Also, the Vd in data set [4] worked out at 10.3 L/kg. Besides, the IC90 in data set [5] came to 2.8 nM.

For `COc1cc(CN2C(=O)N(Cc3cccc(C(=O)Nc4ccc(C)cn4)c3)[C@H](Cc3ccccc3)[C@H](O)[C@@H](O)[C@H]2Cc2ccccc2)cc(OC)c1`, the logP in data set [6] is 5.59. This molecule also had an inhibitory constant (Ki) in data set [7] of 1.9 nM. The same molecule registered an IC90 in [5] of 282 nM.

For the molecule `CC(C)(C)NC(=O)[C@@H]1C[C@@H]2CCCC[C@@H]2CN1C[C@@H](O)[C@H](Cc1ccccc1)NC(=O)[C@H](CC(N)=O)NC(=O)c1ccc2ccccc2n1`, the 90% effect level in data set [5] (IC90) was put at 10.4 nM.

The molecule `COc1cccc(CN2C(=O)N(Cc3cccc(C(=O)Nc4cccc(C)n4)c3)[C@H](Cc3ccccc3)[C@H](O)[C@@H](O)[C@H]2Cc2ccccc2)c1` registered a logP in data set [6] of 5.54. In [7], this molecule came in with a Ki of 0.053 nM. Moreover, in data set [5], it took 42.7 nM to reach the 90% level (IC90).

In data set [6], `COc1cc(CN2C(=O)N(Cc3cccc(C(=O)Nc4cnccn4)c3)[C@H](Cc3ccccc3)[C@H](O)[C@@H](O)[C@H]2Cc2ccccc2)cc(OC)c1` returned a logP of 4.84. In [7], this molecule came in with a Ki of 2.51 nM. In [5], the 90% effect level (IC90) was put at 743 nM.

For the molecule `CC(C)(C)NC(=O)c1cccc(CN2C(=O)N(Cc3cccc(N)c3)[C@H](Cc3ccccc3)[C@H](O)[C@@H](O)[C@H]2Cc2ccccc2)c1`, the logP in [6] came to 5.28. The molecule further gave a Ki in [7] of 0.41 nM. Further, the IC90 in [5] turned out to be 114 nM.

In the case of `COc1cccc(CN2C(=O)N(Cc3cccc(C(=O)Nc4ccccn4)c3)[C@H](Cc3ccccc3)[C@H](O)[C@@H](O)[C@H]2Cc2ccccc2)c1`, the logP in data set [6] turned out to be 5.06. In data set [7], the Ki was found to be 0.047 nM. This molecule also showed an IC90 in data set [5] of 30 nM.

With `Nc1cccc(CN2C(=O)N(Cc3cccc(C(=O)Nc4ncc[nH]4)c3)[C@H](Cc3ccccc3)[C@H](O)[C@@H](O)[C@H]2Cc2ccccc2)c1`, the half-life was 5.6 h in data set [8] and 10.3 h in data set [9]. Moreover, the Cmax in data set [10] was found to be 900 ng/mL. In addition, the bioavailability in data set [11] is 68%. For the same molecule, the Vd in [12] was found to be 4 L/kg. The molecule further gave a logP in data set [6] of 3.39. The same molecule had a Ki in [7] of 0.012 nM. The clearance in data set [13] is 8.33 mL/min/kg. The molecule further registered an IC90 in data set [5] of 26.2 nM.

Turning to `Cc1ccc(NC(=O)c2cccc(CN3C(=O)N(Cc4cccc(C(=O)Nc5ccc(C)cn5)c4)[C@H](Cc4ccccc4)[C@H](O)[C@@H](O)[C@H]3Cc3ccccc3)c2)nc1`, in the data set listed under Canis lupus familiaris, the clearance was 66.7 mL/min/kg. In addition, the concentration in data set [1] peaked (Cmax) at 100 ng/mL. In [14], this molecule gave a half-life of 1 h. Further, in data set [4], the Vd is 4.5 L/kg. In data set [5], the IC90 is 3.1 nM.

In the case of `COc1cccc(CN2C(=O)N(Cc3cccc(C(=O)Nc4cnccn4)c3)[C@H](Cc3ccccc3)[C@H](O)[C@@H](O)[C@H]2Cc2ccccc2)c1`, the logP in data set [6] amounted to 4.75. Moreover, the Ki in [7] came out at 0.038 nM. For the same molecule, in [5], the IC90 amounted to 91.2 nM.

Molecule `N#CCNC(=O)c1cccc(CN2C(=O)N(Cc3cccc(C(=O)NCC(=O)O)c3)[C@H](Cc3ccccc3)[C@H](O)[C@@H](O)[C@H]2Cc2ccccc2)c1` had a logP in data set [6] of 2.44. The same molecule yielded a Ki in [7] of 0.024 nM. In addition, in [5], the IC90 came out at 741 nM.

With `CC(C)(C)NC(=O)[C@@H]1CN(Cc2cccnc2)CCN1C[C@@H](O)C[C@@H](Cc1ccccc1)C(=O)N[C@H]1c2ccccc2C[C@H]1O`, the IC90 in data set [5] is 50 nM.

As for `Nc1cccc(CN2C(=O)N(Cc3cccc(N)c3)[C@H](Cc3ccccc3)[C@H](O)[C@@H](O)[C@H]2Cc2ccccc2)c1` [MOZENAVIR], in [15], the clearance is 3.33 mL/min/kg. The figures for the half-life in [16] and in data set [17] were 3.6 h and 2.5 h, respectively. Also, in data set [11], the bioavailability amounted to 79.2%. The same molecule had a logP in data set [6] of 3.17. Moreover, in [18], the Vd is 1.3 L/kg. The molecule also gave a Cmax in data set [19] of 6000 ng/mL. In data set [7], this molecule showed a Ki of 0.31 nM.

On to `Nc1cccc(CN2C(=O)N(Cc3cccc(C(=O)Nc4cnccn4)c3)[C@H](Cc3ccccc3)[C@H](O)[C@@H](O)[C@H]2Cc2ccccc2)c1`, for which the logP in [6] was found to be 3.77. In [7], this molecule registered a Ki of 0.016 nM. In data set [5], the IC90 was 20.2 nM.

On to `COc1cccc(CN2C(=O)N(Cc3cccc(C(=O)Nc4ccc(C)cn4)c3)[C@H](Cc3ccccc3)[C@H](O)[C@@H](O)[C@H]2Cc2ccccc2)c1`, for which the logP in [6] worked out at 5.51. Affinity in [7] was put at a Ki of 0.069 nM. In [5], this molecule displayed an IC90 of 41.6 nM.

Consider `Cc1ccc(NC(=O)c2cccc(CN3C(=O)N(Cc4cccc(N)c4)[C@H](Cc4ccccc4)[C@H](O)[C@@H](O)[C@H]3Cc3ccccc3)c2)nc1`, for which the logP in data set [6] is 4.47. Besides, the Ki in data set [7] came out at 0.075 nM. For the same molecule, in [5], the IC90 amounted to 16.5 nM.

The molecule `O=C(Nc1ccccn1)c1cccc(CN2C(=O)N(Cc3cccc([N+](=O)[O-])c3)[C@H](Cc3ccccc3)[C@H](O)[C@@H](O)[C@H]2Cc2ccccc2)c1` came in with a logP in data set [6] of 5.05. Also, in data set [7], the affinity, expressed as Ki, was 0.096 nM. In addition, the IC90 in [5] was determined as 97.5 nM.

`O=C1N(Cc2ccc(CO)cc2)[C@H](Cc2ccccc2)[C@H](O)[C@@H](O)[C@@H](Cc2ccccc2)N1Cc1ccc(CO)cc1` [DMP-323] registered a logP in [6] of 3.56. The IC90 in data set [5] is 115 nM.

For `O=C(Nc1cnccn1)c1cccc(CN2C(=O)N(Cc3cccc(C(=O)Nc4cnccn4)c3)[C@H](Cc3ccccc3)[C@H](O)[C@@H](O)[C@H]2Cc2ccccc2)c1`, the Cmax in data set [1] amounted to 400 ng/mL. The clearance in data set [2] is 46.7 mL/min/kg. This molecule also had a half-life in [3] of 0.8 h. Besides, the Vd in [4] amounted to 3 L/kg. In [5], this molecule showed an IC90 of 3.5 nM.

In the case of `COc1cc(CN2C(=O)N(Cc3cccc(C(=O)Nc4cccc(C)n4)c3)[C@H](Cc3ccccc3)[C@H](O)[C@@H](O)[C@H]2Cc2ccccc2)cc(OC)c1`, in [6], the logP was found to be 5.69. This molecule displayed a Ki in data set [7] of 0.7 nM. Further, the IC90 in [5] was found to be 282 nM.

`COc1cc(CN2C(=O)N(Cc3cccc(C(=O)Nc4ccccn4)c3)[C@H](Cc3ccccc3)[C@H](O)[C@@H](O)[C@H]2Cc2ccccc2)cc(OC)c1` displayed a logP in data set [6] of 5.2. In addition, the Ki in [7] is 0.86 nM. Also, it took 129 nM to reach the 90% level in [5] (IC90).

In data set [5], `CC(C)c1nc(CN(C)C(=O)N[C@H](C(=O)N[C@@H](Cc2ccccc2)C[C@H](O)[C@H](Cc2ccccc2)NC(=O)OCc2cncs2)C(C)C)cs1` showed an IC90 of 76 nM.

Molecule `Nc1cccc(CN2C(=O)N(Cc3cccc(C(=O)Nc4nc5ccccc5[nH]4)c3)[C@H](Cc3ccccc3)[C@H](O)[C@@H](O)[C@H]2Cc2ccccc2)c1` showed a half-life in data set [8] of 1.5 h. Further, in data set [11], the bioavailability was determined as 109%. Besides, the logP in data set [6] stood at 4.95. The molecule also registered a Cmax in data set [20] of 5500 ng/mL. The molecule also displayed a Ki in [7] of 0.023 nM. Moreover, it took 13.2 nM to reach the 90% level in [5] (IC90).

In data set [5], `CC(C)CN(C[C@@H](O)[C@H](Cc1ccccc1)NC(=O)O[C@H]1CCOC1)S(=O)(=O)c1ccc(N)cc1` gave an IC90 of 46 nM.
